# Compound activity as filed in PubChem.
# The full list was thinned out, with hits kept by preference.
# IDH1 mut inh: inhibitors of IDH1 R132H reductase, primary screen, biochemical, plate reader, single point. Isocitrate dehydrogenase [NADP] cytoplasmic (Homo sapiens), O75874. diaphorase/resazurin fluorescence, 60 min. inhibition, % at 10 µM. hit rate 0.18% among 70,000. AID 624101, 2012; in the data active means inhibition above about 34%; inconclusive means no clear call, values can overlap the other calls; inactive means below about 11%;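 further: 0% = DMSO and 100% = no enzyme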
# Target sequence (O75874 whole entry R132H): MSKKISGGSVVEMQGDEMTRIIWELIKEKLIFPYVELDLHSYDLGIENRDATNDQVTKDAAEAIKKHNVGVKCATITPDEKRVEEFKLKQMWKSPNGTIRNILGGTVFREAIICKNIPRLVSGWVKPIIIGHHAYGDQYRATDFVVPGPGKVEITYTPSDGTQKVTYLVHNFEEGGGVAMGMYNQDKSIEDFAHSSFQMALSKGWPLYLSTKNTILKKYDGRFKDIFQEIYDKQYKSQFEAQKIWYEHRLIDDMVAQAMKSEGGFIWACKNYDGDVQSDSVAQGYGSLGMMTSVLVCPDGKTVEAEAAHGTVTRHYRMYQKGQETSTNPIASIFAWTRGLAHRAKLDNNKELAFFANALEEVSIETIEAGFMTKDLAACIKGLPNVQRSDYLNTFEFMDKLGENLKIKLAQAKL
# T cruzi growth-1: T. cruzi intracellular proliferation inhibitors, primary screen, cell-based, beta-gal Tulahuen parasites, NIH3T3 host, luminescence. T. cruzi beta-gal in NIH3T3, GalScreen luminescence, 90 h. inhibition, % at 8.34 µM. hit rate 5.9% among 77,000. AID 624255, 2012;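 active means mean inhibition above about 93%, with at least 55% of replicates each passing it, limit read from the data, passing the limit was not always enough; inconclusive means only one of those two conditions holds; inactive means neither condition holds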
# GASC1 inh: inhibitors of GASC-1 (KDM4C) histone demethylase, primary screen, biochemical, single concentration HTS; Lysine-specific demethylase 4C (Homo sapiens), Q9H3R0; GST-KDM4C 2-372, H3K9me3 peptide, LANCE TR-FRET; inhibition, % at 12.5 µM; hit rate 0.15% among 96,000; AID 720574, 2013;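 active means mean replicate inhibition above about 25%, with at least 55% of replicates also reaching it, limit read from the data, passing the limit was not always enough; inconclusive means only one of those two conditions met; inactive means neither condition met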
#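 material = GST-tagged GASC-1 (JMJD2C) catalytic fragment, aa 2-372 | amount = enzyme final amount 10 nM | medium = HEPES buffer, pH 7.5, plus ascorbate | also added = H3K9me3 peptide substrate, Fe(II), 2-oxoglutarate | dosing = single dose | times = 30 min demethylation and 1 h detection at room temperature | detection = LANCE TR-FRET | read-out basis = Fall in 671/618 emission ratio as inhibition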
# T cruzi growth-2: T. cruzi intracellular proliferation inhibitors, confirmation, cell-based, NIH3T3 host, beta-gal parasite, luminescence, cherry-pick; shares compounds with T cruzi growth-1; T. cruzi beta-gal in NIH3T3, GalScreen luminescence, 90 h; inhibition, % at 8.35 µM; hit rate 72% among 5,600;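 active means mean replicate inhibition above about 95% and at least 55% of replicates individually reaching it, limit read from the data; inconclusive means only one of the two criteria is met; inactive means neither criterion is met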
# T cruzi growth-3: inhibitors of intracellular T. cruzi replication, confirmation, NIH3T3 host cells, beta-gal parasites, cherry-pick, set 2; shares compounds with T cruzi growth-1; T. cruzi beta-gal in NIH3T3, GalScreen luminescence, 90 h; inhibition, % at 2.09 µM; hit rate 21% among 5,600;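 active means mean inhibition above about 95%, with at least 55% of replicates also reaching it, limit read from the data; inconclusive means meets just one of the two conditions; inactive means meets neither condition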;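 further: plate controls were neutral control median for no effect and positive control median for full effect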
# NIH3T3 tox: cytotoxicity in mouse NIH/3T3 fibroblasts, confirmation, cytotoxicity control for T. cruzi proliferation inhibitor project, cell-based, cherry-pick, single point | NIH/3T3 viability, CellTiter-Glo ATP luminescence, 90 h | AID 651742, 2012 | hit rate 14% among 5,600 | shares compounds with T cruzi growth-1 | cytotoxicity (signal decrease), % at 8.35 µM;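 active means mean signal decrease across replicates above about 35% based on untreated-well scatter, with enough replicates individually passing, limit read from the data; inconclusive means no rule stated though some were filed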;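 further: 0% = median of neutral control wells and 100% = median of positive control wells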
# 3T3 cytotox 2: NIH/3T3 fibroblast cytotoxicity, confirmation, cytotoxicity control, cell-based, cherry-pick, single point, set 2. NIH/3T3 viability, CellTiter-Glo ATP luminescence, 90 h. inhibition, % at 24.9 µM. shares compounds with T cruzi growth-1. hit rate 56% among 5,600;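 active means mean loss of cell viability signal at or above a set limit, and enough replicates individually reaching it; inconclusive means meets only the mean limit or only the replicate share; inactive means meets neither condition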;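 further: 0% = median of neutral control wells and 100% = median of positive control wells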
# Starred values were filed as active, the others as inactive; ? = inconclusive; . = not tested or not shown.
SMILES,IDH1 mut inh,T cruzi growth-1,GASC1 inh,T cruzi growth-2,T cruzi growth-3,NIH3T3 tox,3T3 cytotox 2
Cc1ccc(S(=O)(=O)N(C)C[C@@H]2OCCCC[C@@H](C)Oc3ccc(NS(=O)(=O)c4ccc(F)cc4)cc3C(=O)N([C@@H](C)CO)C[C@@H]2C)cc1,0,102*,1,105*,90,-27,12
C[C@H]1CN([C@@H](C)CO)S(=O)(=O)c2ccc(C#CC3CCCCC3)cc2O[C@H]1CN(C)C(=O)Cc1ccncc1,.,42,-1,.,.,.,.
O=C(CCCCCC(=O)N/N=C/c1ccc([N+](=O)[O-])c(O)c1)NO,0,.,.,.,.,.,.
CN1c2ccc(-c3cccc(F)c3)cc2[C@@H]2[C@@H](CCN2C(=O)Cc2cccnc2)[C@H]1CO,.,77,-1,.,.,.,.
O=C(C[C@H]1C=C[C@@H](NS(=O)(=O)c2ccccc2)[C@@H](CO)O1)N1CCN(c2ccccc2)CC1,.,.,-1,.,.,.,.
O=S(=O)(c1cccs1)N1CCCCN2[C@H](CO)[C@H](c3ccc(Br)cc3)[C@@H]2C1,.,114*,-2,100*,-22,9,30*
COc1ccc(CNC(=O)c2cc3c(c(-c4cccc(-c5ccc(C#N)cc5)c4)n2)[C@H](CCO)N([S@@](=O)C(C)(C)C)C3)cc1,0,?,-4,103*,93,19,30*
C[C@H]1CN([C@@H](C)CO)S(=O)(=O)c2ccc(-c3ccc(F)cc3)cc2O[C@@H]1CN(C)C(=O)C1CCCCC1,.,99*,-2,95*,69,10,53*
COC(=O)[C@H]1[C@H]2C[C@H]3c4[nH]c5ccccc5c4CCN3C[C@H]2CC[C@@H]1O,0,.,.,.,.,.,.
CCCN1[C@@H]2c3ccc(C4=CCCC4)c(=O)n3C[C@@H]2[C@@H](CO)[C@@H]1C(=O)NC1Cc2ccccc2C1,.,92,9,.,.,.,.
COc1cccc(CNC(=O)C[C@H]2C=C[C@@H](NC(C)=O)[C@H](CO)O2)c1,0,-22,-2,.,.,.,.
COc1ccc(S(=O)(=O)N2C[C@@H](O)COC[C@H]3O[C@H](CC(=O)NCc4ccc(Cl)c(Cl)c4)CC[C@@H]32)cc1,.,129*,0,92,22,-2,43*
CC1OC(OC(=O)C2=CC3CC(C)(C)CC34C(C)OC(=O)CC24)C(O)C(O)C1O (stereo unspecified),0,.,.,.,.,.,.
CCS(=O)(=O)N(C)C[C@@H]1N[C@H](CO)[C@@H]1c1ccc(C#CC2CCCC2)cc1,.,.,-4,.,.,.,.
COc1ccccc1-c1ccc2c(c1)[C@@H]1[C@@H](CCN1S(=O)(=O)c1ccccc1F)[C@H](CO)N2,.,88,0,.,.,.,.
COc1cccc(C#Cc2ccc([C@H]3[C@@H](CO)N4C(=O)CN(C(=O)Cc5ccccc5)C[C@H]34)cc2)c1,.,.,-1,.,.,.,.
COc1ccccc1C#Cc1ccc([C@@H]2[C@@H](CO)N(C(=O)C3CCC3)[C@H]2C#N)cc1,.,91,-3,.,.,.,.
O=C(CSc1nnc(-c2ccncc2)o1)c1cc2ccccc2oc1=O,1,.,.,.,.,.,.
O=C(C[C@H]1CC[C@H]2[C@@H](COC[C@H](O)CN2Cc2ccc3c(c2)OCO3)O1)Nc1ccc(-c2ccccc2)cc1,.,104*,0,98*,52,27,57*
COc1ccc2c3c([nH]c2c1)[C@H](CO)N(C(=O)NC(C)C)CC31CN(C(=O)c2cnccn2)C1,.,.,0,.,.,.,.
Cc1noc(C)c1NC(=O)N(C)C[C@@H]1Oc2ncc(C#Cc3ccccc3)cc2C(=O)N([C@H](C)CO)C[C@@H]1C,1,61,-2,.,.,.,.
C[C@@H]1CCCCO[C@H](CN(C)S(=O)(=O)c2ccccc2)[C@@H](C)CN([C@@H](C)CO)C(=O)c2cc(NC(=O)Nc3ccc(C(F)(F)F)cc3)ccc2O1,-1,103*,-1,106*,109*,42*,70*
CCn1c(SCC(=O)Nc2ccccc2F)nnc1-c1ccc(Br)cc1,1,.,.,.,.,.,.
CCC(=O)N(C)C[C@@H]1Oc2ncc(C#Cc3ccccc3OC)cc2C(=O)N([C@H](C)CO)C[C@H]1C,0,75,-3,.,.,.,.
COc1ccc(NC(=O)Nc2ccc3c(c2)C(=O)N([C@H](C)CO)C[C@@H](C)[C@H](CN(C)C(=O)Nc2ccc4c(c2)OCO4)OCCCC[C@@H](C)O3)cc1,0,117*,0,111*,64,9,17
SMILES,IDH1 mut inh,T cruzi growth-1,GASC1 inh,T cruzi growth-2,T cruzi growth-3,NIH3T3 tox,3T3 cytotox 2
C[C@H]1CN([C@@H](C)CO)S(=O)(=O)c2ccc(Br)cc2O[C@H]1CN(C)S(=O)(=O)c1ccc(F)cc1,-6,106*,-4,106*,9,16,?
COc1ccc(S(=O)(=O)N2CCCCN3[C@@H](CO)[C@H](c4ccc(-c5cccnc5)cc4)[C@@H]3C2)cc1,.,79,-1,.,.,.,.
C[C@H](O)C#Cc1ccc2c(c1)O[C@@H](CN(C)CC1CC1)[C@H](C)CN([C@@H](C)CO)S2(=O)=O,2,84,-2,.,.,.,.
C[C@H](CO)N1C[C@H](C)[C@@H](CN(C)C(=O)c2ccc3c(c2)OCO3)Oc2cc(/C=C/c3ccccc3)ccc2S1(=O)=O,.,119*,-4,104*,52,8,45*
Cc1cccc(-c2ccc([C@H]3[C@H]4CN(Cc5ccncc5)CCCCN4[C@H]3CO)cc2)c1,.,39,2,.,.,.,.
CCCN1[C@H](C(=O)N[C@@H](C)c2ccccc2)[C@@H](CO)[C@@H]2Cn3c(ccc(-c4cccc(F)c4)c3=O)[C@@H]21,.,108*,14,97*,63,3,68*
C=C1CCC(C)C(C)(CCC2=CC(=O)OC2O)C/C=C\C=C/1C(=O)O (stereo unspecified),0,.,.,.,.,.,.
COc1ccccc1C#Cc1ccc([C@@H]2[C@@H](C#N)N(C(=O)C3CCC3)[C@H]2CO)cc1,.,97*,-3,104*,111*,-24,6
COc1ccc2c3c([nH]c2c1)[C@@H](CO)N(C(=O)CN(C)C)CC31CN(Cc2ccncc2)C1,.,.,2,.,.,.,.
C[C@@H]1CN([C@@H](C)CO)C(=O)c2cc(NC(=O)Nc3ccc(C(F)(F)F)cc3)ccc2O[C@@H](C)CCCCO[C@H]1CN(C)CC1CCCCC1,.,88,.,.,.,.,.
C[C@@H]1CN([C@@H](C)CO)S(=O)(=O)c2ccc(C3=CCCCC3)cc2O[C@@H]1CN(C)S(=O)(=O)c1ccc(F)cc1,.,120*,0,98*,84,24,75*
O=C(Nc1ccccc1)N1CCCCN2[C@H](C1)[C@H](c1ccc(C#Cc3cccnc3)cc1)[C@@H]2CO,.,110*,-3,70,-15,0,7
